Measurements: ChEMBL document CHEMBL1139851, “Synthesis and SAR of [1,2,4]triazolo[1,5-a]pyrimidines, a class of anticancer agents with a unique mechanism of tubulin inhibition” (J Med Chem, 2007)
The source made the active and inactive calls. The calls are words filed in the database; no cut-off is given here.

Experiments:
COLO 205 = assay: Cytotoxicity against COLO205 cells; type: cell-based; conditions: Homo sapiens
Outline: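 MTS cytotoxicity assay in COLO 205 cells. Trypsinized cells were plated at 1000/well and preincubated about 24 h at 37 °C in 5% CO2. Compounds were added as nine serial 2-fold DMSO dilutions, final top concentration typically 5 µM, and cells were cultured 3 days. Absorbance was normalized to a time-0 plate. IC50 was read from a 10-concentration dose-response curve run in triplicate.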

U-87MG ATCC [1] = assay: Antitumor activity against U87-MG cells xenografted in iv dosed athymic nu/nu mouse; type: functional, organism-based; conditions: Homo sapiens
Outline: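 Female athymic nu/nu mice received 1 × 10⁶ U87-MG cells subcutaneously in the flank. Once tumors reached 80-120 mg they were randomized into groups of 5-10. Compound was given iv in Klucel or 0.9% saline; controls got vehicle alone. Tumor volume was (length × width²)/2, compared with vehicle by one-sided Student's t-test, p ≤ 0.05.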

U-87MG ATCC [2] = assay: Antitumor activity against U87-MG cells xenografted in orally dosed athymic nu/nu mouse; type: functional, organism-based; conditions: Homo sapiens
Outline: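 U87-MG flank xenografts (1 × 10⁶ cells, subcutaneous) were grown in female athymic nu/nu mice and staged at 80-120 mg. Compound was given by oral gavage on days 0 and 7 after staging. Controls received Klucel vehicle […], with nine animals per group. Tumor volume was (length × width²)/2, tested by one-sided Student's t-test.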

KB [3] = assay: Ratio of IC50 for KB8.5 cells to IC50 for KB cells; type: functional, Homo sapiens
Outline: (§1)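 Resistance ratio is IC50 on KB 8.5 or KB V1 cells divided by IC50 on parental KB cells, each from 10-concentration duplicate dose-response curves.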

HeLa [4] = assay: Induction of apoptosis in HeLa cells assessed as effect on sub-G1 population; type: functional, cell-based; conditions: Homo sapiens
[5] = Antiproliferative activity against KB8.5 cells expressing MDR1; type: functional, cell-based; conditions: Homo sapiens
Outline: (§2)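 KB, KB 8.5 and KB V1 lines differ in P-gp (MDR1) level. Growth-inhibition IC50 was taken from a dose-response curve at 10 concentrations in duplicate.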

[6] = Antiproliferative activity against KBV1 cells expressing MDR1; type: functional, cell-based; conditions: Homo sapiens, KB-V1; outline: as §2
[7] = Ratio of IC50 for KBV1 cells to IC50 for KB cells; type: functional, Homo sapiens; outline: as §1
KB [8] = assay: Antiproliferative activity against KB cells expressing MDR1; type: functional, cell-based; conditions: Homo sapiens; outline: as §2
HeLa [9] = assay: Induction of apoptosis in HeLa cells assessed as increase in sub-G1 population at 1 uM; type: functional, cell-based; conditions: Homo sapiens
[10] = Metabolic stability in mouse liver microsomes; type: ADME, Microsome
Homo sapiens = species: Homo sapiens; assay: Displacement of [3H]paclitaxel from microtubules
A549 = assay: Antitumor activity against A549 cells xenografted in athymic nu/nu mouse after iv administration; type: functional, organism-based
Outline: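 Female athymic nu/nu mice were implanted subcutaneously in the flank with 1 × 10⁷ A549 cells. Animals were staged at about 300 (mm³/mg), then randomized into groups of 5-10. Dosing was iv on days 0, 7, 14 and 21, in Klucel or 0.9% saline; controls got vehicle. Tumor volume was (length × width²)/2. Analysis used a one-sided Student's t-test, p ≤ 0.05.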

HeLa [11] = assay: Induction of apoptosis in HeLa cells assessed as increase in sub-G1 population at 35 nM; type: functional, cell-based; conditions: Homo sapiens
HeLa [12] = assay: Mitotic block in HeLa cells assessed as increase in G2/M peak by flow cytometry at >35 nM; type: functional, cell-based; conditions: Homo sapiens
Tubulin (Homo sapiens) [13] = molecular target: T1, Tubulin (Homo sapiens) (UniProt P68371+Q9H4B7+P0DPH7+P68366+Q13509+Q71U36+P04350+Q3ZCM7+P07437+P68363+Q9BQE3+Q6PEY2+Q13885+Q9BVA1+Q9BUF5); assay: Induction of tubulin polymerization in absence of GTP; type: protein-complex assay
[14] = Oral bioavailability in rat; type: ADME, organism-based; conditions: in vivo
[15] = Metabolic stability in rat liver microsomes; type: ADME, Microsome
[16] = Solubility in water at pH 6.74; type: physicochemical
[17] = Half life in rat; type: ADME, organism-based; conditions: in vivo
[18] = Volume of distribution in rat; type: ADME, organism-based; conditions: in vivo, read-out: Vdss
[19] = Solubility in water at pH 5.48; type: physicochemical
Tubulin (Homo sapiens) [20] = molecular target: T1, Tubulin (Homo sapiens); assay: Displacement of [3H]vinblastine from tubulin; type: protein-complex assay
[21] = Clearance in rat; type: ADME, organism-based; conditions: in vivo
Tubulin (Homo sapiens) [22] = molecular target: T1, Tubulin (Homo sapiens); assay: Displacement of [3H]colchicine from tubulin; type: protein-complex assay
Tubulin (Homo sapiens) [23] = molecular target: T1, Tubulin (Homo sapiens); assay: Induction of MAP-rich tubulin polymerization at 2.7 uM; type: protein-complex assay

C[C@H](Nc1c(-c2c(F)cc(OCCN3CCOCC3)cc2F)c(Cl)nc2ncnn12)C(F)(F)F showed an IC50 (COLO 205) of 245 nM.
For C[C@H](Nc1c(-c2c(F)cc(OCCCO)cc2F)c(Cl)nc2ncnn12)C(F)(F)F, the IC50 (COLO 205) was 67 nM.
Work on C[C@H](Nc1c(-c2c(F)ccc(OCCCN(C)C)c2F)c(Cl)nc2ncnn12)C(F)(F)F yielded an IC50 (COLO 205) of 785 nM.
C[C@@H](Nc1c(-c2c(F)cc(F)cc2F)c(Cl)nc2ncnn12)C(F)(F)F showed an IC50 (COLO 205) of 705 nM.
With C[C@H](Nc1c(-c2c(F)cc(OCCCCCO)cc2F)c(Cl)nc2ncnn12)C(F)(F)F the IC50 (COLO 205) was 214 nM.
C[C@H](Nc1c(-c2c(F)ccc(OCCN(C)C)c2F)c(Cl)nc2ncnn12)C(F)(F)F gave an IC50 (COLO 205) of 1570 nM.
Molecule CCN(C)CCCOc1cc(F)c(-c2c(Cl)nc3ncnn3c2N[C@@H](C)C(F)(F)F)c(F)c1 has an IC50 (COLO 205) of 48 nM.
With C[C@H](Nc1c(-c2c(F)cc(F)cc2F)c(Cl)nc2ncnn12)C(F)(F)F the IC50 (COLO 205) was 267 nM.
With C[C@H](Nc1c(-c2c(F)cc(OCCCN3CCOCC3)cc2F)c(Cl)nc2ncnn12)C(F)(F)F the IC50 (COLO 205) was 51 nM, the Activity (U-87MG ATCC [1]) was “Active” and the Activity (U-87MG ATCC [2]) was “Active”.
Molecule C[C@H](Nc1c(-c2c(F)cc(NCCCN(C)C)cc2F)c(Cl)nc2ncnn12)C(F)(F)F has an IC50 (COLO 205) of 719 nM.
Work on C[C@H](Nc1c(-c2c(F)ccc(OCCCCN(C)C)c2F)c(Cl)nc2ncnn12)C(F)(F)F yielded an IC50 (COLO 205) of 433 nM.
For CC[C@]1(O)C[C@H]2CN(CCc3c([nH]c4ccccc34)[C@@](C(=O)OC)(c3cc4c(cc3OC)N(C=O)[C@H]3[C@@](O)(C(=O)OC)[C@H](OC(C)=O)[C@]5(CC)C=CCN6CC[C@]43[C@@H]65)C2)C1 [VINCRISTINE], the “Ratio IC50” value (KB [3]) was 26, the Activity (HeLa [4]) was “inactive” and the IC50 [5] was 58 nM.
In the case of CCOCCCOc1cc(F)c(-c2c(Cl)nc3ncnn3c2N[C@@H](C)C(F)(F)F)c(F)c1, the IC50 (COLO 205) is reported as 269 nM.
C[C@H](Nc1c(-c2c(F)cc(OCCCN(C)C)cc2F)c(Br)nc2ncnn12)C(F)(F)F showed an IC50 (COLO 205) of 96 nM.
In the case of C[C@H](Nc1c(-c2c(F)cc(OCCCCO)cc2F)c(Cl)nc2ncnn12)C(F)(F)F, the “Ratio IC50” value (KB [3]) is reported as 1.6, the IC50 (COLO 205) is reported as 151 nM and the IC50 [6] is reported as 67 nM. The “Ratio IC50” value [7] was 1.6, the IC50 [5] was 70 nM and the IC50 (KB [8]) was 42 nM.
In the case of C[C@H](Nc1c(-c2c(F)ccc(F)c2F)c(Cl)nc2ncnn12)C(F)(F)F, the IC50 (COLO 205) is reported as 183 nM.
In the case of C[C@H](Nc1c(-c2ccc(F)cc2F)c(Cl)nc2ncnn12)C(F)(F)F, the IC50 (COLO 205) is reported as 953 nM.
C[C@H](Nc1c(-c2c(F)cc(F)cc2F)c(Br)nc2ncnn12)C(F)(F)F gave an IC50 (COLO 205) of 232 nM.
In the case of C[C@H](Nc1c(-c2c(F)cc(OCCCN3CCC3)cc2F)c(Cl)nc2ncnn12)C(F)(F)F, the IC50 (COLO 205) is reported as 326 nM.
CCCCOc1cc(F)c(-c2c(Cl)nc3ncnn3c2N[C@@H](C)C(F)(F)F)c(F)c1 showed an IC50 (COLO 205) of 1900 nM.
In the case of C[C@H](Nc1c(-c2c(F)cc(OCCN(C)C)cc2F)c(Cl)nc2ncnn12)C(F)(F)F, the IC50 (COLO 205) is reported as 581 nM.
C[C@H](Nc1c(-c2c(F)cc(OCCCCN(C)C)cc2F)c(Cl)nc2ncnn12)C(F)(F)F showed an IC50 (COLO 205) of 276 nM.
For C[C@H](Nc1c(-c2c(F)cc(SCCCN(C)C)cc2F)c(Cl)nc2ncnn12)C(F)(F)F, the IC50 (COLO 205) was 192 nM.
In the case of CN(C)CCCOc1cc(F)c(-c2c(Cl)nc3ncnn3c2NCC(F)(F)F)c(F)c1.Cl, the “Ratio IC50” value (KB [3]) is reported as 2, the IC50 (COLO 205) is reported as 53 nM and the IC50 [6] is reported as 263 nM. For the same molecule, the “Ratio IC50” value [7] was 14, the Activity (U-87MG ATCC [1]) was “Active” and the Activity (U-87MG ATCC [2]) was “Active”. The IC50 [5] was 38 nM and the IC50 (KB [8]) was 18.7 nM.
In the case of C[C@H](Nc1c(-c2c(F)cc(CCCCN(C)C)cc2F)c(Cl)nc2ncnn12)C(F)(F)F, the IC50 (COLO 205) is reported as 665 nM.
In the case of C[C@H](Nc1c(-c2c(F)cc(OCCCN3CCCCC3)cc2F)c(Cl)nc2ncnn12)C(F)(F)F, the IC50 (COLO 205) is reported as 113 nM.
In the case of C[C@H](Nc1c(-c2ccc(OCCCN(C)C)cc2F)c(Cl)nc2ncnn12)C(F)(F)F, the IC50 (COLO 205) is reported as 262 nM.
Molecule Fc1cc(F)c(-c2c(Cl)nc3ncnn3c2NCC(F)(F)F)c(F)c1 has an IC50 (COLO 205) of 372 nM.
With COc1cc2c(c(OC)c1OC)-c1ccc(OC)c(=O)cc1[C@@H](NC(C)=O)CC2 the Activity (HeLa [4]) was “inactive”.
Work on C[C@H](Nc1c(-c2c(F)cc(N(C)CCCN(C)C)cc2F)c(Cl)nc2ncnn12)C(F)(F)F yielded an IC50 (COLO 205) of 1670 nM.
In the case of C[C@H](Nc1c(-c2c(F)cc(OCCCN)cc2F)c(Cl)nc2ncnn12)C(F)(F)F, the IC50 (COLO 205) is reported as 452 nM.
In the case of C[C@H](Nc1c(-c2c(F)cc(OCCCN3CCCC3)cc2F)c(Cl)nc2ncnn12)C(F)(F)F, the IC50 (COLO 205) is reported as 44 nM, the Activity (U-87MG ATCC [1]) is reported as “Active” and the Activity (U-87MG ATCC [2]) is reported as “Active”.
With CC(=O)O[C@@]12CO[C@@H]1C[C@H](O)[C@@]1(C)C(=O)[C@H](O)C3=C(C)[C@@H](OC(=O)[C@H](O)[C@@H](NC(=O)OC(C)(C)C)c4ccccc4)C[C@@](O)([C@@H](OC(=O)c4ccccc4)[C@H]21)C3(C)C the Activity (HeLa [9]) was “Active”.
For C[C@H](Nc1c(-c2c(F)cc(OCCO)cc2F)c(Cl)nc2ncnn12)C(F)(F)F, the IC50 (COLO 205) was 422 nM.
For C[C@H](Nc1c(-c2c(F)cc(OCCCN(C)C)cc2F)c(Cl)nc2ncnn12)C(F)(F)F.Cl, the “Ratio IC50” value (KB [3]) was 1.8, the IC50 (COLO 205) was 56 nM and the IC50 [6] was 114 nM. The “Ratio IC50” value [7] was 6.1, the Activity (U-87MG ATCC [1]) was “Active” and the Activity (U-87MG ATCC [2]) was “Active”. For the same molecule, the IC50 [5] was 33 nM and the IC50 (KB [8]) was 18.7 nM.
In the case of CNCCCOc1cc(F)c(-c2c(Cl)nc3ncnn3c2N[C@@H](C)C(F)(F)F)c(F)c1.Cl, the “Ratio IC50” value (KB [3]) is reported as 2.9, the half-life [10] is reported as 433 min and the Activity (Homo sapiens) is reported as “inactive”. For the same molecule, the Tumour inhibition (A549) was “Active”, the Activity (HeLa [11]) was “Active” and the Activity (HeLa [12]) was “Active”. For the same molecule, the Activity (Tubulin (Homo sapiens) [13]) was “Active”, the IC50 (COLO 205) was 31 nM and the IC50 [6] was 953 nM. The bioavailability [14] was 61%, the “Ratio IC50” value [7] was 41.5 and the half-life [15] was 88 min. For the same molecule, the solubility [16] was 890 µg/mL, the half-life [17] was 780 min and the Vd [18] was 14 L/kg. The Activity (U-87MG ATCC [1]) was “Active”, the Activity (U-87MG ATCC [2]) was “Active” and the IC50 [5] was 67 nM. The solubility [19] was 7990 µg/mL, the Activity (Tubulin (Homo sapiens) [20]) was “Active” and the clearance [21] was 14 mL/min/kg. For the same molecule, the Activity (Tubulin (Homo sapiens) [22]) was “inactive”, the Activity (Tubulin (Homo sapiens) [23]) was “Active” and the IC50 (KB [8]) was 23 nM.
